Measured values taken from ChEMBL document CHEMBL4840305, “Structure-guided design and development of novel N-phenylpyrimidin-2-amine derivatives as potential c-Met inhibitors” (Eur J Med Chem, 2021).

Legend:
HCT-116 = assay: cells; conditions: Homo sapiens
HepG2 = assay: cells; conditions: Homo sapiens
PC-3 = assay: cells; conditions: Homo sapiens
PANC-1 = assay: cells; conditions: Homo sapiens
CAKI-1 = assay: cells; conditions: Homo sapiens
[1] = target: Voltage-gated inwardly rectifying potassium channel KCNH2 (Homo sapiens, UniProt Q12809); assay: Inhibition of human ERG
Chain of Voltage-gated inwardly rectifying potassium channel KCNH2 (Q12809 whole entry): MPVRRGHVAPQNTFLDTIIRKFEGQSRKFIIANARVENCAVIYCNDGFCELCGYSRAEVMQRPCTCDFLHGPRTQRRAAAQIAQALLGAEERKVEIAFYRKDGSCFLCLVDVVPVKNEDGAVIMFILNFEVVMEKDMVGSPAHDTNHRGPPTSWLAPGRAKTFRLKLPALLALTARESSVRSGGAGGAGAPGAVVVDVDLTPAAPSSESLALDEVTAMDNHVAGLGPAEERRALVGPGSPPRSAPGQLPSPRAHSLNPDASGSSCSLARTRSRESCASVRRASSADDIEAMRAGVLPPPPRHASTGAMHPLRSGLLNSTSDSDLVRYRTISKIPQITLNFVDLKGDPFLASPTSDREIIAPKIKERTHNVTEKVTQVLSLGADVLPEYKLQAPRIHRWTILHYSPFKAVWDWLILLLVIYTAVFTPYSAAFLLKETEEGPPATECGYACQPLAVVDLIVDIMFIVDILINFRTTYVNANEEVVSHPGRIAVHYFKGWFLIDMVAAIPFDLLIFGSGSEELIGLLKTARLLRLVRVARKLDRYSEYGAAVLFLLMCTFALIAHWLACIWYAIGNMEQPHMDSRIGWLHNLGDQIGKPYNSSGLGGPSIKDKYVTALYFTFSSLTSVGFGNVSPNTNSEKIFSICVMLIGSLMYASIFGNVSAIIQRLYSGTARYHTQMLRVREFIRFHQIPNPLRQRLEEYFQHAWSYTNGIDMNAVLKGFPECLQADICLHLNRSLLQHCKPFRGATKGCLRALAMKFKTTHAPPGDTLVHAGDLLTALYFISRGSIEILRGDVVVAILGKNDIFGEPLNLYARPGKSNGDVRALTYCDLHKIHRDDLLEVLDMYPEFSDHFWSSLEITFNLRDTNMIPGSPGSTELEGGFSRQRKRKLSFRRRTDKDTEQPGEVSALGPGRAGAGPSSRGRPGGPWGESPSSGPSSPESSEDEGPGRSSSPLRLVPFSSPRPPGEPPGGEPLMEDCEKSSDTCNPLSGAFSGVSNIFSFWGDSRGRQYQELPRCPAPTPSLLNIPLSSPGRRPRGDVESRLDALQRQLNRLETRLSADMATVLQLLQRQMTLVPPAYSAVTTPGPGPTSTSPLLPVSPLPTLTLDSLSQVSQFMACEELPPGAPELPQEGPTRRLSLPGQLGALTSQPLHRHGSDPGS

[2] = target: Hepatocyte growth factor receptor (Homo sapiens, UniProt P08581); assay: Inhibition of c-MET kinase (unknown origin) using poly(Glu:Tyr)(4:1) as substrate by ELISA
Chain of Hepatocyte growth factor receptor (P08581 whole entry): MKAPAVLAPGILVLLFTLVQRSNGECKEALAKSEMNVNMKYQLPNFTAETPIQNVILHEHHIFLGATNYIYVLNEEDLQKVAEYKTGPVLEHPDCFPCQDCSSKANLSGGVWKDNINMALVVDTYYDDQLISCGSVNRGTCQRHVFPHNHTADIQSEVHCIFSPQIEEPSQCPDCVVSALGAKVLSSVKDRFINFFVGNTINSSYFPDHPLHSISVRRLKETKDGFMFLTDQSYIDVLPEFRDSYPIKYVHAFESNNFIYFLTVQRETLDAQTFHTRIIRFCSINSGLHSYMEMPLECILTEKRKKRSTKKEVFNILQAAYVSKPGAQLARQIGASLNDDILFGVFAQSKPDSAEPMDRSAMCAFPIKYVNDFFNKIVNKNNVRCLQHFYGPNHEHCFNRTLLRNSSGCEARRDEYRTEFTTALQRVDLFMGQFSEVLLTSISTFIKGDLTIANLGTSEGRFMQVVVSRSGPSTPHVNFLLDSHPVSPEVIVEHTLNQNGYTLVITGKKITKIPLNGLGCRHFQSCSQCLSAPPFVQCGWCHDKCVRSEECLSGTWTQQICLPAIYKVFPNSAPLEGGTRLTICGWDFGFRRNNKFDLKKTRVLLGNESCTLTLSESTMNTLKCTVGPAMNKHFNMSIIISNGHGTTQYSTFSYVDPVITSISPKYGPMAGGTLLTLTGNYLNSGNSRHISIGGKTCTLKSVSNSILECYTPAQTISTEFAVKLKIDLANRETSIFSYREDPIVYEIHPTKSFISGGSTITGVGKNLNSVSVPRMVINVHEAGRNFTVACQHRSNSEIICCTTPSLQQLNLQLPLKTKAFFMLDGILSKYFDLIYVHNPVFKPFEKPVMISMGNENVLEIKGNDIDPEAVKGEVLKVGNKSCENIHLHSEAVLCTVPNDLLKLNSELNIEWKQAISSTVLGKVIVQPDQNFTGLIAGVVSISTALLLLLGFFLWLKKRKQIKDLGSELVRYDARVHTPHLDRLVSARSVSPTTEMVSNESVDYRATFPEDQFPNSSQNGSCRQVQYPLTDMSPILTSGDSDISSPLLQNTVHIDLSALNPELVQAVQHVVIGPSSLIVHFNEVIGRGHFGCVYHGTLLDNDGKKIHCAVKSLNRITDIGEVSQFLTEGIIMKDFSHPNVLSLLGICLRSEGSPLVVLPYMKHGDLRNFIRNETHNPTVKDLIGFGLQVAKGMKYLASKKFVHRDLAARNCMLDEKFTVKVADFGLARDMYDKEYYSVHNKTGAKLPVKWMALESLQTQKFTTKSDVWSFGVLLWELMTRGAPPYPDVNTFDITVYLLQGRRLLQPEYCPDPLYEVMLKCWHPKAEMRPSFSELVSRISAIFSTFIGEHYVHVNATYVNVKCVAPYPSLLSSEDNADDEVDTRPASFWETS

[3] = Apparent clearance during terminal phase in Sprague-Dawley rat at 20 mg/kg, po by LC-MS/MS analysis; format: ADME, organism-based; conditions: in vivo, read-out: CLz/F (converted)
Procedure, shortened: (§1)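 Male SD rats were used. Compound concentrations in plasma were measured by LC/MS/MS. The oral arm was dosed at 20 mg/kg.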

[4] = Cmax in Sprague-Dawley rat at 4 mg/kg, iv by LC-MS/MS analysis; format: ADME, organism-based; design: route intravenous, dose 4 mg/kg; conditions: in vivo
Procedure, shortened: as §1

[5] = Apparent clearance during terminal phase in Sprague-Dawley rat at 4 mg/kg, iv by LC-MS/MS analysis; format: ADME, organism-based; conditions: in vivo
Procedure, shortened: as §1

[6] = Acute toxicity in ICR mouse assessed as animal survival at 2000 mg/kg, po measured on day 14 (reference value: 100%); format: organism-based; conditions: in vivo, time 14 day
[7] = Acute toxicity in ICR mouse assessed as abnormalities in heart at 600 to 1200 mg/kg, po administered as single dose and measured on day 14; format: organism-based; conditions: in vivo, 336 h, dose 600-1200 mg/kg, time 14 day
[8] = Acute toxicity in ICR mouse assessed as abnormalities in kidneys at 600 to 1200 mg/kg, po administered as single dose and measured on day 14; format: organism-based; conditions: in vivo, 336 h, dose 600-1200 mg/kg, time 14 day
[9] = Acute toxicity in ICR mouse assessed as animal survival at 1500 mg/kg, po measured on day 14 (reference value: 100%); format: organism-based; conditions: in vivo, time 14 day
[10] = Acute toxicity in ICR mouse assessed as animal survival at 600 mg/kg, po measured on day 14 (reference value: 100%); format: organism-based; conditions: in vivo, time 14 day
[11] = Acute toxicity in ICR mouse assessed as animal survival at 1000 mg/kg, po measured on day 14 (reference value: 100%); format: organism-based; conditions: in vivo, time 14 day
[12] = Acute toxicity in ICR mouse assessed as animal survival at 800 mg/kg, po measured on day 14 (reference value: 100%); format: organism-based; conditions: in vivo, time 14 day
[13] = Tmax in Sprague-Dawley rat at 20 mg/kg, po by LC-MS/MS analysis; format: ADME, organism-based; conditions: in vivo
Procedure, shortened: as §1

[14] = Acute toxicity in ICR mouse assessed as animal survival at 1200 mg/kg, po measured on day 14 (reference value: 100%); format: organism-based; conditions: in vivo, time 14 day
[15] = Half life in Sprague-Dawley rat at 20 mg/kg, po by LC-MS/MS analysis; format: ADME, organism-based; conditions: in vivo
Procedure, shortened: as §1

[16] = AUC(0 to t) in Sprague-Dawley rat at 20 mg/kg, po by LC-MS/MS analysis; format: ADME, organism-based; design: dose 20 mg/kg; conditions: in vivo
[17] = Cmax in Sprague-Dawley rat at 20 mg/kg, po by LC-MS/MS analysis; format: ADME, organism-based; design: route oral, dose 20 mg/kg; conditions: in vivo
Procedure, shortened: as §1

[18] = AUC(0 to t) in Sprague-Dawley rat at 4 mg/kg, iv by LC-MS/MS analysis; format: ADME, organism-based; design: dose 4 mg/kg; conditions: in vivo
Procedure, shortened: as §1

[19] = Half life in Sprague-Dawley rat at 4 mg/kg, iv by LC-MS/MS analysis; format: ADME, organism-based; conditions: in vivo
Procedure, shortened: as §1

[20] = Acute toxicity in ICR mouse assessed as abnormalities in liver at 600 to 1200 mg/kg, po administered as single dose and measured on day 14; format: organism-based; conditions: in vivo, 336 h, dose 600-1200 mg/kg, time 14 day
[21] = Oral bioavailability in Sprague-Dawley rat at 20 mg/kg by LC-MS/MS analysis; format: ADME, organism-based; conditions: in vivo
Procedure, shortened: as §1

Question: With `Cc1c(C(=O)Nc2ccc(Oc3ccnc(Nc4cccc(N5CCOCC5)c4)n3)c(F)c2)c(=O)n(-c2ccccc2)n1C` as the compound, how does the IC50 (HCT-116) read?
Answer: 2.34 µM

Question: And the IC50 (HepG2)?
Answer: 2.1 µM

Question: What about the IC50 (PC-3) of the same compound?
Answer: 1.8 µM

Question: What about the IC50 (PANC-1) of the same compound?
Answer: 2 µM

Question: What about the IC50 (CAKI-1) of the same compound?
Answer: 1.88 µM

Question: Which IC50 [1] does the source give for `COc1cc2nccc(Oc3ccc(NC(=O)C4(C(=O)Nc5ccc(F)cc5)CC4)cc3)c2cc1OC` [CABOZANTINIB] here?
Answer: > 30 µM

Question: Which IC50 [2] does the source give for `COc1cc(C(=O)NCC2CC2)ccc1Nc1nccc(Oc2ccc(NC(=O)C3(C(=O)Nc4ccc(F)cc4)CC3)cc2)n1` here?
Answer: > 2 µM

Question: With `O=C(Nc1ccc(F)cc1)C1(C(=O)Nc2ccc(Oc3ccnc(Nc4cccc(N5CCOCC5)c4)n3)cc2)CC1` as the compound, how does the IC50 (HCT-116) read?
Answer: 4.2 µM

Question: What about the IC50 (HepG2) of the same compound?
Answer: 3.57 µM

Question: What about the IC50 (PC-3) of the same compound?
Answer: 2.65 µM

Question: What about the IC50 (PANC-1) of the same compound?
Answer: 6.67 µM

Question: And the IC50 (CAKI-1)?
Answer: 3.9 µM

Question: Which IC50 [2] does the source give for `O=C(Nc1ccc(Oc2ccnc(Nc3cccc(N4CCOCC4)c3)n2)cc1)c1ccccc1Nc1ccc(F)cc1` here?
Answer: > 1 µM

Question: For `O=C(Nc1ccc(F)cc1)C1(C(=O)Nc2ccc(Oc3ccnc(Nc4cccc(N5CCOCC5)c4)c3)cc2)CC1`, which IC50 (HCT-116) is on record?
Answer: 4.79 µM

Question: And the IC50 (HepG2)?
Answer: 4.86 µM

Question: And the IC50 (PC-3)?
Answer: 3.3 µM

Question: And the IC50 (PANC-1)?
Answer: 4.01 µM

Question: And the IC50 (CAKI-1)?
Answer: 2.59 µM

Question: Which IC50 (HCT-116) does the source give for `CN1CCN(c2cccc(Nc3nccc(Oc4ccc(NC(=O)C5(C(=O)Nc6ccc(F)cc6)CC5)cc4)n3)c2)CC1` here?
Answer: 2.02 µM

Question: And the IC50 (HepG2)?
Answer: 1.73 µM

Question: What about the IC50 (PC-3) of the same compound?
Answer: 2.25 µM

Question: What about the IC50 (PANC-1) of the same compound?
Answer: 3.16 µM

Question: And the IC50 (CAKI-1)?
Answer: 1.63 µM

Question: With `O=C(Nc1ccc(Oc2ccnc(Nc3cccc(CN4CCOCC4)c3)n2)cc1)c1ccccc1Nc1ccc(F)cc1` as the compound, how does the IC50 [2] read?
Answer: > 1 µM

Question: With `O=C(Nc1ccc(F)cc1)c1ccccc1Nc1ccc(Oc2ccnc(Nc3cccc(N4CCOCC4)c3)n2)cc1` as the compound, how does the IC50 [2] read?
Answer: > 1 µM

Question: Which CL/F [3] does the source give for `Cc1c(C(=O)Nc2ccc(Oc3ccnc(Nc4cccc(N5CCOCC5)c4)n3)cc2)c(=O)n(-c2ccccc2)n1C` here?
Answer: 11 mL/min/kg

Question: And the Cmax [4]?
Answer: 2470 ng/mL

Question: What about the CLz/F [5] of the same compound?
Answer: 6.83 mL/min/kg

Question: And the survival at 336 h [6]?
Answer: 0%

Question: What about the IC50 [1] of the same compound?
Answer: > 40 µM

Question: And the IC50 (HCT-116)?
Answer: 1.37 µM

Question: What about the Activity [7] of the same compound?
Answer: Non-Toxic

Question: And the Activity [8]?
Answer: Non-Toxic

Question: What about the IC50 (HepG2) of the same compound?
Answer: 1.34 µM

Question: What about the IC50 (PC-3) of the same compound?
Answer: 1.34 µM

Question: What about the survival at 336 h [9] of the same compound?
Answer: 70%

Question: What about the survival at 336 h [10] of the same compound?
Answer: 100%

Question: What about the survival at 336 h [11] of the same compound?
Answer: 100%

Question: And the survival at 336 h [12]?
Answer: 100%

Question: And the Tmax [13]?
Answer: 6 h

Question: And the survival at 336 h [14]?
Answer: 100%

Question: And the half-life [15]?
Answer: 9.04 h

Question: And the AUC(0-t) [16]?
Answer: 19000 ng·h/mL

Question: What about the Cmax [17] of the same compound?
Answer: 3050 ng/mL

Question: And the AUC(0-t) [18]?
Answer: 8220 ng·h/mL

Question: And the half-life [19]?
Answer: 8.9 h

Question: And the Activity [20]?
Answer: Non-Toxic

Question: What about the IC50 (PANC-1) of the same compound?
Answer: 1.01 µM

Question: What about the bioavailability [21] of the same compound?
Answer: 59.3%

Question: What about the IC50 (CAKI-1) of the same compound?
Answer: 0.53 µM

Question: What does the source list for `O=C(Nc1ccc(F)cc1)C1(C(=O)Nc2ccc(Oc3cc(Nc4cccc(N5CCOCC5)c4)ncn3)c(F)c2)CC1`?
Answer: IC50 (HCT-116): 7.99 µM; IC50 (HepG2): 5.97 µM; IC50 (PC-3): 4.71 µM; IC50 (PANC-1): 5.53 µM; IC50 (CAKI-1): 2.69 µM

Question: Which results are given for `O=C1CCCc2cc(Nc3nccc(Oc4ccc(NC(=O)C5(C(=O)Nc6ccc(F)cc6)CC5)cc4)n3)ccc2N1`?
Answer: IC50 (HCT-116): 3.14 µM; IC50 (HepG2): 3.24 µM; IC50 (PC-3): 2.6 µM; IC50 (PANC-1): 3.28 µM; IC50 (CAKI-1): 1.47 µM

Question: With `COC(=O)c1ccc(Nc2nccc(Oc3ccc(NC(=O)C4(C(=O)Nc5ccc(F)cc5)CC4)cc3)n2)nc1` as the compound, how does the IC50 [2] read?
Answer: > 2 µM

Question: With `O=C(Nc1ccc(F)cc1)C1(C(=O)Nc2ccc(Oc3ccnc(Nc4cccc(N5CCOCC5)c4)n3)c(F)c2)CC1` as the compound, how does the IC50 (HCT-116) read?
Answer: 3.15 µM

Question: What about the IC50 (HepG2) of the same compound?
Answer: 2.21 µM

Question: And the IC50 (PC-3)?
Answer: 2.34 µM

Question: And the IC50 (PANC-1)?
Answer: 3.4 µM

Question: What about the IC50 (CAKI-1) of the same compound?
Answer: 2.92 µM

Question: With `COC(=O)c1ccc(Nc2nccc(Oc3ccc(NC(=O)C4(C(=O)Nc5ccc(F)cc5)CC4)cc3)n2)c(OC)c1` as the compound, how does the IC50 [2] read?
Answer: > 2 µM

Question: For `O=C(Nc1ccc(F)cc1)c1ccccc1Nc1ccc(Oc2ccnc(Nc3cccc(CN4CCOCC4)c3)n2)cc1`, which IC50 [2] is on record?
Answer: > 1 µM

Question: With `CNC(=O)c1cccc(Nc2nccc(Oc3ccc(NC(=O)C4(C(=O)Nc5ccc(F)cc5)CC4)cc3)n2)c1` as the compound, how does the IC50 (HCT-116) read?
Answer: 3.56 µM

Question: What about the IC50 (HepG2) of the same compound?
Answer: 7.01 µM

Question: What about the IC50 (PC-3) of the same compound?
Answer: 1.93 µM

Question: What about the IC50 (PANC-1) of the same compound?
Answer: 2.85 µM

Question: What about the IC50 (CAKI-1) of the same compound?
Answer: 3.31 µM
